Shown are actives, neighbours in structure and some others; about 2.3% of the full set was active somewhere.
HNF4A DNA FP – change in binding of human HNF4 alpha to DNA; AID 1224865; HNF4a-FITC DNA binding, fluorescence polarization, 1 h; activity change, % at 10 µM; P41235; hit rate 0.3% among 360,000; in the data active = activity change above about 30%, passing the limit was not always enough
TPT1 inh – blocks Candida albicans tRNA 2'-phosphotransferase. recombinant caTPT1, FP RNA substrate dephosphorylation. inhibition, % at 5 µM. hit rate 0.81% among 300,000. AID 1962;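 active = inhibition above the mean of all tested compounds plus 3 SD, set per screening campaign, cut at about 24% in these data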;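 note: plate controls were DMSO alone for no effect and ferristatin control at 100 nM for full effect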
Myeloid diff MLP – myeloid differentiation induction. ER-HoxA9 myeloid progenitors, lysozyme-GFP differentiation, flow cytometry. calls only at 10 µM. hit rate 1% among 360,000;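 active = normalized GFP-positive differentiation at or above the plate's own cutoff, the solvent-only control mean plus 3 SD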;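 note: cells exposed to compound for four days before flow analysis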
Rpn11 inh – Rpn11 (human) deubiquitinase inhibition. O00487. human 26S proteasome, Ub4-pepOG fluorescence polarization; 20S core pre-blocked with epoxomicin. inhibition, % at 20 µM. hit rate 0.59% among 360,000;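 active = inhibition at 20 µM, scaled to each plate's controls, above about 33%, limit read from the data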
Target sequence (O00487 whole entry, looked up): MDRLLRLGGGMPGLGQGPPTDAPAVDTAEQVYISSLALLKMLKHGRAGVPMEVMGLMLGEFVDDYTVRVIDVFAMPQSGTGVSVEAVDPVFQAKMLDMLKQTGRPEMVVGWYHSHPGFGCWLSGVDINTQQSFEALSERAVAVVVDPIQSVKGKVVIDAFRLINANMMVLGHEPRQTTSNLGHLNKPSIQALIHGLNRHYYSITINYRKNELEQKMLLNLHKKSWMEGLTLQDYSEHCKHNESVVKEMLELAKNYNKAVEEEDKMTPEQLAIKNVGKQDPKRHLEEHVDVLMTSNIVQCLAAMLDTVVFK
CSN deneddyl inh – blocks human CSN-mediated cullin deneddylation | Q92905 | hit rate 0.38% among 360,000 | Purified CSN, SCF-Nedd8-OG deneddylation, fluorescence polarization | inhibition, % at 12.5 µM;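 active = pattern-corrected inhibition above about 35%, with an unprinted fluorescence ratio check between 0.5 and 1.5, limit read from the data, passing the limit was not always enough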;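 note: 0% = enzyme with substrate and 100% = substrate without enzyme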
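Material: human Csn5 produced in HEK293T cells; Input: enzyme 0.24 nM; Reagent: SCFSkp2-Nedd8OG substrate at 10 nM final; Dosing: 12.5 µM compound; Incubation: 90 min reaction at room temperature; Detection: fluorescence polarization of the substrate; Evaluation: % inhibition of substrate cleavage by Csn5; Control set: substrate-only high control, full reaction low control.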
Active calls of the source: *; i = inactive; x = no result shown; + = active, no number.

SMILES	HNF4A DNA FP	TPT1 inh	Myeloid diff MLP	Rpn11 inh	CSN deneddyl inh
Oc1[nH]c2ccccc2c1N=Nc1ccc(F)cc1	-94	7	i	x	-92
Cc1cccc(NC(=O)c2ccc([N+](=O)[O-])o2)c1C	0	-2	+	-3	-4
c1ccc(COc2ccc(-c3cc4nc(NCCN5CCOCC5)ccn4n3)cc2)cc1	9	x	i	20	5
CCOC(=O)/C(=C/C=C1\Sc2cc(C)c(C)cc2N1CC)C(C)=O	171	x	+	x	35
O=S(=O)(NCC1CC1)c1cccc(S(=O)(=O)N2CCCC2)c1	-1	-1	+	0	1
CCn1c(SCC(=O)Nc2oc(-c3ccccc3)c(-c3ccccc3)c2C#N)nnc1-c1cc(OC)cc(OC)c1	14	-2	i	8	70*
COCc1cc(=O)[nH]c(/N=C(\N)Nc2cccc(Cl)c2)n1	4	1	i	-6	-7
Nc1sc2c(c1C(=O)NCCc1ccccc1)CCCC2	-2	x	i	x	7
CCCCCCN1C[C@H](O)[C@@H](n2cc(C3CC3)nn2)C[C@@H]1c1ccc(OC)cc1	1	x	+	6	2
CCC(COC)NC(=O)c1ccc(OC)c(OC2CCN(C(C)=O)CC2)c1 (stereo unspecified)	5	0	i	4	0
CCOc1ccccc1NC(=O)Nc1ccc2c(c1)CCC2	1	1	+	1	5
COc1ccc(NS(=O)(=O)c2ccc3oc(SC)nc3c2)cc1	-1	-1	i	2	4
Clc1cccc(NCc2cn3cccnc3n2)c1	-6	-1	i	-6	-5
O=C(NCc1ccco1)C1CCN(C(=O)c2ccc(Cl)cc2Cl)CC1	1	-2	+	7	-6
COC(=O)c1oc2ccc(OC)cc2c1N	0	-4	+	-4	1
Cc1cccc(-c2nnc3sc(-c4ccccc4)nn23)c1	-2	-3	i	-8	-2
CC(=O)Nc1cccc(OCC(O)Cn2cnc3ccccc32)c1 (stereo unspecified)	-3	2	i	6	58*
C/C=C\C=C/C(=O)Nc1cccc(C2=NOC3(C2)C[C@@H](C(N)=O)N(C(=O)/C=C/C=C\C)C3)c1 (stereo partly specified)	-41	5	i	52*	64*
Cc1ccccc1N/C(=N/S(=O)(=O)c1ccccc1)c1ccc(F)cc1	-3	-2	+	1	5
O=C(Cc1ccc([N+](=O)[O-])cc1)N/N=C/c1ccc([N+](=O)[O-])o1	6	5	+	-8	6
COc1ccc(SC[C@H](Cc2ccccc2)N2CC[C@@H](C)CCC2=O)cc1	1	x	i	1	-6
C[C@@H]1CN([C@@H](C)CO)C(=O)CCCn2cc(nn2)CO[C@H]1CN(C)S(=O)(=O)c1ccc(Cl)cc1	0	x	i	-6	-4
COc1cccc(/C=C2/C(=O)NN(c3ccccc3)C2=O)c1	0	x	i	2	5
O=C1c2ccccc2-n2c1nc1ccccc1c2=O	-1	-2	+	2	4
O=C(CC[C@H]1O[C@@H](n2ccc(=O)[nH]c2=O)[C@H](O)[C@@H]1O)N[C@H](Cc1ccccc1)C(=O)NCc1cccs1	4	x	i	-8	-6
SMILES	HNF4A DNA FP	TPT1 inh	Myeloid diff MLP	Rpn11 inh	CSN deneddyl inh
O=C(COc1ccc(S(=O)(=O)N2CCOCC2)cc1)NC1CCCCC1	-3	x	i	-2	1
Cc1ccc(Cl)cc1N1CCN(C(=O)c2cn(C)c(=O)c3c2c2ccccc2n3C)CC1	4	2	+	5	-2
Cc1ccc(-n2nc3c(c2NC(=O)C(C)C)CS(=O)(=O)C3)c(C)c1	-2	-1	i	-1	0
Cc1nn(C)c(C)c1S(=O)(=O)N(CC(=O)N1CCc2ccccc21)c1ccc(C(C)C)cc1	3	-3	+	-2	6
Cc1ccc(S(=O)(=O)NCCC(=O)Oc2ccc3ccc(=O)oc3c2)cc1	5	3	i	0	41*
CCc1ccc2c(CN3CCC(C(=O)OC)CC3)cc(=O)oc2c1	84*	0	i	-4	-1
O=C(Nc1ccc(F)cc1)C(c1ccccc1OC(F)(F)F)N1CCN(c2cccc(C(F)(F)F)n2)CC1 (stereo unspecified)	0	x	i	x	-3
Cc1noc(C)c1C(=O)NCc1ccccc1F	0	-3	i	3	-8
Cc1cn(-c2cc(NC(=O)c3ccc(C)c(NC(=O)c4cccc(-c5cn[nH]c(=O)c5)c4)c3)cc(C(F)(F)F)c2)cn1	25	-1	i	107*	13
Oc1ccc(C[C@H]2CNC(=S)N2CC2CCCN2C[C@H](Cc2ccccc2)N2C[C@H](Cc3ccc(O)cc3)N(CC3CCCCC3)C2=S)cc1 (stereo partly specified)	-1	x	i	8	1
CC1=C(C(=O)N(C(C)C)C(C)C)CC(CC(=O)NC2CCCC2)C(=O)N1Cc1ccc(C(C)(C)C)cc1 (stereo unspecified)	2	x	i	11	5
Cc1ccc(NC(=O)/C=C/c2ccc3c(c2)OCO3)nc1	7	1	+	0	-17
COCCN1C(=O)CCC1(C)C(=O)NC1CCCCC1 (stereo unspecified)	-1	x	i	0	121*
CC[C@]12c3[nH]c4ccccc4c3CCN1C(=O)C(CC(=O)NC/C=C(\C)CCC=C(C)C)C[C@@H]2C(=O)N1CCN(C(=O)c2ccco2)CC1 (stereo partly specified)	0	x	i	5	-6
Clc1cccc(Cc2c(-c3ccccc3)nc3c4ccccc4ccn23)c1	-2	x	i	18	7
O=C(COC(=O)c1cc(=O)[nH]c2ccccc12)Nc1ccc(F)cc1	4	x	i	-7	0
COc1ccc(-n2c(C)cc(/C=C3\SC(=O)NC3=O)c2C)cc1	-2	-2	i	6	1
CN1CCN(C2=CC3=CC(=C(C#N)C#N)CCC3CC2)CC1 (stereo unspecified)	-101	x	+	x	-102
O=C(COc1ccc([N+](=O)[O-])cc1)Nc1ccc2c(c1)nc1n2CCOC1	0	-3	+	-2	2
COc1ccc(C2C(C(=O)c3ccco3)=C(O)C(=O)N2CCc2ccccc2)cc1OC (stereo unspecified)	-1	-3	+	-4	-3
Cc1ccc(C(=O)NCCN2CCC(n3c(=O)[nH]c4ccccc43)CC2)cc1C	-8	x	i	x	1
COc1ccc(N(CC(=O)NCCSc2ccccn2)S(=O)(=O)c2ccccc2)c(OC)c1	-3	1	i	6	6
CSc1cccc(NC(=O)c2ccccn2)c1	x	-2	x	x	x
Cc1c(N=C2N=C(NC(=O)c3ccc(F)cc3)c3ccccc32)c(=O)n(-c2ccccc2)n1C	75*	15	i	x	-103
